Measurements as given in ChEMBL document CHEMBL1122917, “Vinblastin-23-oyl amino acid derivatives: chemistry, physicochemical data, toxicity, and antitumor activities against P388 and L1210 leukemias” (J Med Chem, 1985).

How the values were obtained:
Format in all cases: functional
[1] = test system: Mus musculus; assay: Number of survivors on 30th day at dose 75 mg/kg/day in 10 mice implanted with P388 leukemia cell line
[2] = test system: Mus musculus; assay: Percent increase in life span at dose 50 mg/kg/day in 10 mice implanted with P388 leukemia cell line
How it was run: (§1)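 Female DBA2 mice inoculated iv on day 0 with 10^4 P388 cells; single iv treatment on day 1 with drug as sulfate salt in physiological saline. Survival followed; %ILS from all deaths and survivors as (T/C × 100) − 100, maximal MST 30 days; survivors counted on days 30 and 60. Most experiments confirmed three times.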

[3] = test system: Mus musculus; assay: Percent increase in life span at dose 55 mg/kg/day in 10 mice implanted with P388 leukemia cell line; how it was run: as §1
[4] = test system: Mus musculus; assay: Number of survivors on 30th day at dose 80 mg/kg/day in 10 mice implanted with P388 leukemia cell line
[5] = test system: Mus musculus; assay: Percent increase in life span at dose 75 mg/kg/day in 10 mice implanted with P388 leukemia cell line
[6] = test system: Mus musculus; assay: Number of survivors on 60th day at dose 55 mg/kg/day in 10 mice implanted with P388 leukemia cell line
[7] = test system: Mus musculus; assay: Number of survivors of DBA2 mice on 60th day after inoculation with L1210 leukemia cell line intraperitoneally at a dose of 75 mg/kg/day; 0/10; settings: route intraperitoneal
[8] = test system: Mus musculus; assay: Number of survivors of DBA2 mice on 30th day after inoculation with L1210 leukemia cell line intravenously at a dose of 75 mg/kg/day; 0/10; settings: route intravenous
[9] = test system: Mus musculus; assay: Number of survivors of DBA2 mice on 60th day after inoculation with L1210 leukemia cell line intraperitoneally at a dose of 70 mg/kg/day; 0/10; settings: route intraperitoneal
[10] = test system: Mus musculus; assay: Number of survivors of DBA2 mice on 30th day after inoculation with L1210 leukemia cell line intravenously at a dose of 70 mg/kg/day; 0/10; settings: route intravenous
[11] = test system: Mus musculus; assay: Number of survivors of DBA2 mice on 30th day after inoculation with L1210 leukemia cell line intravenously at a dose of 60 mg/kg/day; 0/10; settings: route intravenous
[12] = test system: Mus musculus; assay: Percent increase in life span of DBA2 mice after inoculation with L1210 leukemia intravenously at a dose of 55 mg/lg per day
[13] = test system: Mus musculus; assay: Number of survivors of DBA2 mice on 60th day after inoculation with L1210 leukemia cell line intravenously at a dose of 60 mg/kg/day; 0/10; settings: route intravenous
[14] = test system: Mus musculus; assay: Percent increase in life span of DBA2 mice after inoculation with L1210 leukemia intravenously at a dose of 75 mg/kg per day; settings: route intravenous
[15] = test system: Mus musculus; assay: Number of survivors on 60th day at dose 80 mg/kg/day in 10 mice implanted with P388 leukemia cell line
[16] = test system: Mus musculus; assay: Number of survivors on 30th day at dose 60 mg/kg/day in 10 mice implanted with P388 leukemia cell line
[17] = test system: Mus musculus; assay: Number of survivors on 30th day at dose 55 mg/kg/day in 10 mice implanted with P388 leukemia cell line
[18] = test system: Mus musculus; assay: Number of survivors on 60th day at dose 50 mg/kg/day in 10 mice implanted with P388 leukemia cell line
[19] = test system: Mus musculus; assay: Number of survivors on 30th day at dose 50 mg/kg/day in 10 mice implanted with P388 leukemia cell line
[20] = test system: Mus musculus; assay: Number of survivors of DBA2 mice on 30th day after inoculation with L1210 leukemia cell line intravenously at a dose of 65 mg/kg/day; 0/10; settings: route intravenous
[21] = test system: Mus musculus; assay: Number of survivors on 60th day at dose 60 mg/kg/day in 10 mice implanted with P388 leukemia cell line; how it was run: as §1
[22] = test system: Mus musculus; assay: Percent increase in life span of DBA2 mice after inoculation with L1210 leukemia intravenously at a dose of 65 mg/kg per day; settings: route intravenous
How it was run: (§2)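 Female DBA2 mice inoculated iv on day 0 with 10^4 L1210 cells; drugs given iv as sulfate salts in physiological saline, mostly once on day 1. %ILS from all deaths and survivors as (T/C × 100) − 100; survivors scored on days 30 and 60.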

[23] = test system: Mus musculus; assay: Percent increase in life span of DBA2 mice after inoculation with L1210 leukemia intravenously at a dose of 60 mg/kg per day; settings: route intravenous; how it was run: as §2
[24] = test system: Mus musculus; assay: Percent increase in life span of DBA2 mice after inoculation with L1210 leukemia intravenously at a dose of 70 mg/kg per day; settings: route intravenous; how it was run: as §2
[25] = test system: Mus musculus; assay: Number of survivors of DBA2 mice on 30th day after inoculation with L1210 leukemia cell line intravenously at a dose of 55 mg/kg/day; 0/10; settings: route intravenous
[26] = test system: Mus musculus; assay: Percent increase in life span at dose 60 mg/kg/day in 10 mice implanted with P388 leukemia cell line; how it was run: as §1
[27] = test system: Mus musculus; assay: Percent increase in life span at dose 80 mg/kg/day in 10 mice implanted with P388 leukemia cell line; how it was run: as §1
[28] = test system: Mus musculus; assay: Number of survivors of DBA2 mice on 60th day after inoculation with L1210 leukemia cell line intravenously at a dose of 65 mg/kg/day; 0/10; settings: route intravenous
[29] = test system: Mus musculus; assay: Number of survivors of DBA2 mice on 60th day after inoculation with L1210 leukemia cell line intravenously at a dose of 55 mg/kg/day; 0/10; settings: route intravenous
[30] = test system: Mus musculus; assay: Number of survivors on 60th day at dose 75 mg/kg/day in 10 mice implanted with P388 leukemia cell line

## CCOC(=O)[C@H](Cc1ccccc1)NC(=O)[C@@]1(O)[C@H](O)[C@]2(CC)C=CCN3CC[C@@]4(c5cc([C@@]6(C(=O)OC)C[C@H]7C[N@](CCc8c6[nH]c6ccccc86)C[C@](O)(CC)C7)c(OC)cc5N(C)[C@@]14C)[C@@H]32
[1]
  Survivors: 0
[2]
  ILS at 50 mg/kg/day: 21.5%
[3]
  ILS at 55 mg/kg/day: 36.4%
[4]
  Survivors: 0
[5]
  ILS at 75 mg/kg/day: 26.6%
[6]
  Survivors: 0
[7]
  Survivors: 0
[8]
  Survivors: 0
[9]
  Survivors: 0
[10]
  Survivors: 0
[11]
  Survivors: 0
[12]
  ILS: 0%
[13]
  Survivors: 0
[14]
  ILS at 75 mg/kg/day: 25%
[15]
  Survivors: 0
[16]
  Survivors: 0
[17]
  Survivors: 1
[18]
  Survivors: 1
[19]
  Survivors: 1
[20]
  Survivors: 0
[21]
  Survivors: 0
[22]
  ILS at 65 mg/kg/day: 3.5%
[23]
  ILS at 60 mg/kg/day: 13.9%
[24]
  ILS at 70 mg/kg/day: 13%
[25]
  Survivors: 0
[26]
  ILS at 60 mg/kg/day: 13.3%
[27]
  ILS at 80 mg/kg/day: 41.7%
[28]
  Survivors: 0
[29]
  Survivors: 0
[30]
  Survivors: 0
